pIC50: −log10 of the molar value.
Experiments:
[1] = test system: Human immunodeficiency virus 1; assay: Antiviral activity against HIV1 3B infected in human MT4 cells assessed as inhibition of virus-induced cytopathic effect after 4 days by MTT assay; format: functional, organism-based; conditions: Human immunodeficiency virus 1, 3B, MT4, 96 h
[2] = test system: Plasmodium falciparum; assay: Antiplasmodial activity against chloroquine-resistant Plasmodium falciparum W2 infected in human A+ erythrocytes assessed as inhibition of parasite proliferation after 48 hrs; format: functional, organism-based; conditions: W2, 48 h
Summary of the method: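 W2 parasites were cultured in RPMI 1640 with 25 mM HEPES, 25 mM NaHCO3 and 10% A+ human serum at 2.5% hematocrit, at 37 °C under 10% O2/6% CO2/84% N2. After 48 h exposure without medium change, cells were stained with hydroethidine (0.05 mg/mL in PBS, 20 min, dark, 37 °C). Parasitaemia was read by flow cytometry. IC50 came from three independent experiments.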

[3] = Selectivity index, ratio of CC50 for human MT4 cells to IC50 for HIV2 ROD; format: functional
Summary of the method: (§1)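 Selectivity index was calculated as the MT-4 CC50 from uninfected cells divided by the IC50 against HIV-1 IIIB or HIV-2 ROD. Both values came from the 4-day MTT cytopathic-effect assays.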

[4] = test system: Human immunodeficiency virus 2; assay: Antiviral activity against HIV2 ROD infected in human MT4 cells assessed as inhibition of virus-induced cytopathic effect after 4 days by MTT assay; format: functional, organism-based; conditions: Human immunodeficiency virus 2, ISOLATE ROD, MT4, 96 h
[5] = Cytotoxicity against human MT4 cells after 4 days by MTT assay; format: cell-based
Summary of the method: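 Uninfected MT-4 cells were run in parallel with the antiviral test under the same conditions: 10⁵ cells/mL, serial compound dilutions from DMSO stocks, 4 days at 37 °C. Viability was read by MTT. CC50 is the concentration that lowers viability of uninfected cells by 50%.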

[6] = test system: THP-1; assay: Cytotoxicity against human THP1 cells using propidium iodide staining after 72 hrs by flow cytometry; format: cell-based; conditions: THP-1, 72 h
[7] = Selectivity index, ratio of IC50 for human THP1 cells to IC50 for chloroquine-resistant Plasmodium falciparum W2; format: toxicity, cell-based, THP-1; conditions: read-out: Selectivity Index
[8] = Selectivity index, ratio of CC50 for human MT4 cells to IC50 for HIV1 3B; format: functional; summary of the method: as §1

COc1c(-c2ccc(C(F)(F)F)cc2)oc2ccc(N)cc2c1=O
pIC50 [1]: 3.54
pIC50 [2]: 4.59
Selectivity Index [3]: 6.1
pIC50 [4]: 4.32
CC50 at 96 h [5]: 290 µM

COc1ccc(-c2oc3ccc(N)cc3c(=O)c2OC)cc1
pIC50 [6]: 4.68
pIC50 [1]: 3.70
pIC50 [2]: < 4.68
Selectivity Index [3]: 3.4
pIC50 [4]: 4.24
CC50 at 96 h [5]: 200 µM

COc1ccccc1-c1cc(=O)c2cc(N)ccc2o1
pIC50 [6]: 4.13
pIC50 [1]: 4.06
pIC50 [2]: 4.30
selectivity ratio [7]: 1.5
Selectivity Index [8]: 2.3
pIC50 [4]: 3.70
CC50 at 96 h [5]: 198 µM

Nc1ccc2oc(-c3cccc(F)c3)cc(=O)c2c1
pIC50 [6]: < 3.90
pIC50 [1]: 4.21
pIC50 [2]: < 4.30
Selectivity Index [3]: 4.6
Selectivity Index [8]: 4.4
pIC50 [4]: 4.23
CC50 at 96 h [5]: 269 µM

Cc1ccnc2c1NC(=O)c1cccnc1N2C1CC1 [NEVIRAPINE]
pIC50 [1]: 7.52
Selectivity Index [3]: 46
pIC50 [4]: 4.82

COc1c(-c2cccc(C(F)(F)F)c2)oc2ccc(N)cc2c1=O
pIC50 [6]: 4.48
pIC50 [1]: 4.30
pIC50 [2]: < 4.48
Selectivity Index [3]: 1.3
Selectivity Index [8]: 1.5
pIC50 [4]: 4.24
CC50 at 96 h [5]: 73.1 µM

COc1c(-c2cccc(F)c2)oc2ccc(N)cc2c1=O
pIC50 [6]: 4.47
pIC50 [1]: 3.95
pIC50 [2]: < 4.47
Selectivity Index [3]: 1.9
pIC50 [4]: 4.22
CC50 at 96 h [5]: 112 µM

O=c1[nH]cnc2c1ncn2[C@H]1CC[C@@H](CO)O1 [DIDANOSINE]
Selectivity Index [3]: >195
Selectivity Index [8]: >98
CC50 at 96 h [5]: > 529 µM

CC(=O)Nc1ccc2oc(-c3ccccc3F)cc(=O)c2c1
pIC50 [6]: < 3.90
pIC50 [1]: 3.69
pIC50 [2]: 4.40
selectivity ratio [7]: > 3.1
pIC50 [4]: 3.69
CC50 at 96 h [5]: 205 µM

Cc1cn([C@H]2C[C@H](N=[N+]=[N-])[C@@H](CO)O2)c(=O)[nH]c1=O [ZIDOVUDINE]
pIC50 [1]: 8.30
Selectivity Index [8]: >17990
CC50 at 96 h [5]: 93.5 µM

COc1c(-c2cccc(C(F)(F)F)c2)oc2ccc(NC(C)=O)cc2c1=O
pIC50 [6]: 4.28
pIC50 [1]: 3.70
pIC50 [2]: 4.72
selectivity ratio [7]: 2.7
pIC50 [4]: 3.70
CC50 at 96 h [5]: 201 µM

COc1c(-c2ccccc2F)oc2ccc(N)cc2c1=O
pIC50 [6]: < 3.90
pIC50 [1]: 4.35
pIC50 [2]: 4.64
selectivity ratio [7]: > 5.4
Selectivity Index [8]: 5.2
pIC50 [4]: 3.63
CC50 at 96 h [5]: 234 µM

COc1ccccc1/C=C/C(=O)c1cc(NC(C)=O)ccc1O
pIC50 [6]: < 3.90
pIC50 [1]: 4.42
pIC50 [2]: 4.87
selectivity ratio [7]: > 9.3
pIC50 [4]: 4.42
CC50 at 96 h [5]: 37.8 µM

CC(=O)Nc1ccc(O)c(C(=O)/C=C/c2ccccc2)c1
pIC50 [6]: 4.07
pIC50 [1]: 4.30
pIC50 [2]: 4.80
selectivity ratio [7]: 5.4
pIC50 [4]: 4.30
CC50 at 96 h [5]: 49.4 µM

COc1ccc(-c2cc(=O)c3cc(N)ccc3o2)cc1
pIC50 [6]: 3.91
pIC50 [1]: 3.62
pIC50 [2]: 4.46
selectivity ratio [7]: 3.5
pIC50 [4]: 3.62
CC50 at 96 h [5]: 240 µM

CC(=O)Nc1ccc(O)c(C(=O)/C=C/c2ccc(F)cc2)c1
pIC50 [6]: 4.16
pIC50 [1]: 4.39
pIC50 [2]: 4.77
selectivity ratio [7]: 4.1
pIC50 [4]: 4.39
CC50 at 96 h [5]: 41.1 µM

COc1cccc(-c2oc3ccc(N)cc3c(=O)c2OC)c1
pIC50 [6]: 4.43
pIC50 [1]: 3.60
pIC50 [2]: 4.89
selectivity ratio [7]: 2.8
pIC50 [4]: 3.60
CC50 at 96 h [5]: 251 µM

COc1ccccc1-c1oc2ccc(N)cc2c(=O)c1OC
pIC50 [6]: 3.94
pIC50 [1]: 3.64
pIC50 [2]: 5.11
selectivity ratio [7]: 15.1
pIC50 [4]: 3.64
CC50 at 96 h [5]: 229 µM

COc1ccccc1-c1oc2ccc(NC(C)=O)cc2c(=O)c1OC
pIC50 [6]: 3.97
pIC50 [1]: 3.81
pIC50 [2]: 4.80
selectivity ratio [7]: 6.7
pIC50 [4]: 3.81
CC50 at 96 h [5]: 154 µM

COc1c(-c2cccc(F)c2)oc2ccc(NC(C)=O)cc2c1=O
pIC50 [6]: < 3.90
pIC50 [1]: 3.68
pIC50 [2]: 4.31
selectivity ratio [7]: > 2.6
pIC50 [4]: 3.68
CC50 at 96 h [5]: 210 µM
